Among the data in ChEMBL document CHEMBL1122500, “Potential radiosensitizing agents. 6. 2-Nitroimidazole nucleosides: arabinofuranosyl and hexopyranosyl analogues” (J Med Chem, 1983) are PC and SER values, retold here.

A short description of series [1]: Partition coefficient value between phosphate buffer (0.1 M, pH 7.4) and octanol at room temperature. The class given is physicochemical. Conditions: octanol/water. The gist of the method: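 Shake-flask method: compound dissolved in 0.1 M phosphate buffer pH 7.4, stirred 1 h at room temperature with an equal volume of octanol. Aqueous-phase nucleoside concentration measured spectrophotometrically.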

Series [2] can be described thus: In vitro radiosensitizing activity against Chinese Hamster cells at a conc of 1 mM measured as sensitizer enhancement ratio. Format: functional, Cricetulus griseus. The gist of the method:
(§1)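 V-79 Chinese hamster asynchronous monolayers from exponential cultures, plated in sealed containers and made hypoxic by flushing with 95% N2/5% CO2 for 1 h at 37 °C with compound present; total drug exposure 2 h. Cobalt-60 irradiation at ~230 rad/min, 400–2700 rad. Colonies counted after 6 days at 37 °C. SER = D0 hypoxic control / D0 hypoxic drug-treated; averaged over at least two experiment sets.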

A short description of series [3]: In vitro radiosensitizing activity against Chinese Hamster cells at a conc of 1.0 mM measured as sensitizer enhancement ratio. Format: functional, Cricetulus griseus. The gist of the method: as §1
A short description of series [4]: In vitro radiosensitizing activity against Chinese Hamster cells at a conc of 0.5 mM measured as sensitizer enhancement ratio. The class given is functional, Cricetulus griseus. The gist of the method:
as §1

Series [5] is described as follows: In vitro radiosensitizing activity against Chinese Hamster cells at a conc of 0.1 mM measured as sensitizer enhancement ratio.
Series [6] in a line: In vitro radiosensitizing activity against Chinese Hamster cells at a conc of 0.05 mM measured as sensitizer enhancement ratio. The class given is functional, Cricetulus griseus. The gist of the method:
as §1

Structures are written as SMILES.

The compound `O=[N+]([O-])c1nccn1[C@H]1O[C@H](CO)[C@@H](O)[C@@H]1O` came in with a PC in series [1] of 0.11. Further, the SER in series [2] is 1.6.

With `O=[N+]([O-])c1nccn1[C@H]1C=COC(CO)C1O` (some centres not stated), the SER in series [3] is given as 1.7. The compound also showed a PC in series [1] of 0.24.

Take `O=[N+]([O-])c1nccn1[C@@H]1O[C@H](CO)[C@@H](O)[C@@H]1O`: the SER in series [3] worked out at 1.8. The compound further yielded a PC in series [1] of 0.07.

As to `CC(=O)OC[C@H]1O[C@@H](n2ccnc2[N+](=O)[O-])C=C[C@@H]1OC(C)=O`, the SER in series [4] was 1.6.

In the case of `CC(=O)OC[C@H]1O[C@H](n2ccnc2[N+](=O)[O-])C=C[C@@H]1OC(C)=O`, the SER in series [4] is 1.9.

In the case of `O=C(OC[C@H]1O[C@@H](n2ccnc2[N+](=O)[O-])[C@H](OC(=O)c2ccccc2)[C@@H]1OC(=O)c1ccccc1)c1ccccc1`, in series [5], the SER worked out at 1.1.

Regarding `O=[N+]([O-])c1nccn1[C@@H]1C=C[C@H](O)[C@@H](CO)O1`, the SER in series [4] was determined as 2. In addition, in series [1], the PC amounted to 0.22.

`CC(=O)OCC1OC=CC(n2ccnc2[N+](=O)[O-])C1OC(C)=O` (configuration not stated): in series [4], the SER is reported as 1.8.

On to `O=C(OC[C@H]1O[C@H](n2ccnc2[N+](=O)[O-])[C@H](OC(=O)c2ccccc2)[C@@H]1OC(=O)c1ccccc1)c1ccccc1`, for which, in series [6], the SER worked out at 1.

In turn, `COCC(O)Cn1ccnc1[N+](=O)[O-]` (configuration not stated) [MISONIDAZOLE] yielded a PC in series [1] of 0.43. The SER in series [2] was determined as 1.9.

`O=[N+]([O-])c1nccn1[C@H]1C=C[C@H](O)[C@@H](CO)O1`: the SER in series [3] was determined as 2. In addition, the PC in series [1] is given as 0.22.
